# Test results as given in ChEMBL document CHEMBL1125731, “2,3-Dihydrobenzofuran analogues of hallucinogenic phenethylamines” (J Med Chem, 1991).
# How the values were obtained:
# Rattus norvegicus [1] = test: Percent of animals selecting drug liver was determined at a dose of 16.28 intraperitoneally. (No. of animals disrupted:1); type: functional
# Method in brief: (§1)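 Male Sprague-Dawley rats (~200 g) were kept at ~80% free-feeding weight and trained on FR-50 to discriminate LSD tartrate (0.08 mg/kg ip) from saline. Test drug was given ip in saline 30 min before a session lasting until 50 responses or 5 min, unreinforced. Rats failing to make 50 responses were scored disrupted. At least eight rats were tested per dose.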
# Rattus norvegicus [2] = test: Percent of animals selecting drug liver was determined at a dose of 40.70 intraperitoneally. (No. of animals disrupted:4); type: functional; method in brief: as §1
# [3] = Hill coefficient as determined.
# Method in brief: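 Rat prefrontal cortex homogenate incubated in triplicate with 0.25 nM [125I]-(R)-DOI (2000 Ci/mmol) and varying displacer concentrations, 37 °C for 15 min. The radioligand K_D was 1.34 nM. Binding curves were fitted by computer analysis. Protein was measured by Bradford.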
# Rattus norvegicus [4] = test: Percent of animals selecting drug liver was determined at a dose of 4.07 intraperitoneally. ( No. of animals disrupted:0); type: functional; method in brief: as §1
# Rattus norvegicus [5] = test: Percent of animals selecting drug liver was determined at a dose of 8.14 intraperitoneally. (No. of animals disrupted:1); type: functional; method in brief: as §1
# Rattus norvegicus [6] = test: Percent of animals selecting drug liver was determined at a dose of 32.56 intraperitoneally. (No. of animals disrupted:1); type: functional; method in brief: as §1
# [7] = target: Serotonin 2 (5-HT2) receptor (Rattus norvegicus, UniProt P30994+P08909+P14842); test: Compound was evaluated for its ability to displace 0.25 nM [125I](R)-DOI from binding sites in rat frontal cortex.; type: tissue-based
# Rattus norvegicus [8] = test: Percent of animals selecting drug liver was determined at a dose of 8.16 intraperitoneally. (No. of animals disrupted:0); type: functional; method in brief: as §1
# Rattus norvegicus [9] = test: Percent of animals selecting drug liver was determined at a dose of 12.16 intraperitoneally. (No. of animals disrupted:1); type: functional; method in brief: as §1
# Rattus norvegicus [10] = test: Percent of animals selecting drug liver was determined at a dose of 2.03 intraperitoneally. (No. of animals disrupted:0); type: functional; method in brief: as §1
# Rattus norvegicus [11] = test: Percent of animals selecting drug liver was determined at a dose of 10.19 intraperitoneally. (No. of animals disrupted:0); type: functional; method in brief: as §1
# Rattus norvegicus [12] = test: Percent of animals selecting drug liver was determined at a dose of 2.03 intraperitoneally. (No. of animals disrupted:2); type: functional; method in brief: as §1
# Rattus norvegicus [13] = test: Percent of animals selecting drug liver was determined at a dose of 0.25 intraperitoneally. (No. of animals disrupted:0); type: functional; method in brief: as §1
# Rattus norvegicus [14] = test: Percent of animals selecting drug liver was determined at a dose of 0.51 intraperitoneally. (No. of animals disrupted:0); type: functional; method in brief: as §1
# Rattus norvegicus [15] = test: Percent of animals selecting drug liver was determined at a dose of 1.01 intraperitoneally. (No. of animals disrupted:0); type: functional; method in brief: as §1
# Rattus norvegicus [16] = test: Percent of animals selecting drug liver was determined at a dose of 2.03 intraperitoneally. (No. of animals disrupted:1); type: functional; method in brief: as §1
# Rattus norvegicus [17] = test: Percent of animals selecting drug liver was determined at a dose of 1.02 intraperitoneally. (No. of animals disrupted:0); type: functional; method in brief: as §1
structure (smiles),measurement,setting,value
COc1ccc(OC)c(CC(C)N)c1 (stereo not given),SDL,Rattus norvegicus [1],50%
same,SDL,Rattus norvegicus [2],63%
same,Hill coefficient,[3],0.92
same,SDL,Rattus norvegicus [4],38%
same,SDL,Rattus norvegicus [5],38%
same,SDL,Rattus norvegicus [6],63%
COc1ccc2c(c1CC(C)N)CCO2 (stereo not given),Ki,[7],146 nM
same,Hill coefficient,[3],0.93
same,SDL,Rattus norvegicus [8],50%
same,SDL,Rattus norvegicus [9],88%
same,SDL,Rattus norvegicus [10],25%
same,SDL,Rattus norvegicus [11],63%
COc1cc(Br)c2c(c1CC(C)N)CCO2 (stereo not given),SDL,Rattus norvegicus [12],88%
same,Ki,[7],3.1 nM
same,Hill coefficient,[3],1.06
same,SDL,Rattus norvegicus [13],25%
same,SDL,Rattus norvegicus [14],38%
same,SDL,Rattus norvegicus [15],75%
COc1cc2c(cc1CC(C)N)OCC2 (stereo not given),Ki,[7],388 nM
same,Hill coefficient,[3],0.91
COc1cc(CC(C)N)c(OC)cc1Br (stereo not given) [BROLAMFETAMINE],Hill coefficient,[3],1.09
COc1cc(CC(C)N)c(OC)cc1C (stereo not given) [DOM],SDL,Rattus norvegicus [16],88%
same,Hill coefficient,[3],0.89
same,SDL,Rattus norvegicus [17],75%
same,SDL,Rattus norvegicus [14],13%
